# SIRT5 inh – sirtuin-5 (human) deacylase inhibition | Q9NXA8 | inhibition, % at 15 µM | Purified SirT5, succinyl-peptide AMC, trypsin-coupled fluorescence | 330,000 tested, 1.1% active | AID 652115; in the data active = inhibition above about 15%; inconclusive = no clear call, values can overlap the other calls
# Target sequence (Q9NXA8 whole entry, looked up): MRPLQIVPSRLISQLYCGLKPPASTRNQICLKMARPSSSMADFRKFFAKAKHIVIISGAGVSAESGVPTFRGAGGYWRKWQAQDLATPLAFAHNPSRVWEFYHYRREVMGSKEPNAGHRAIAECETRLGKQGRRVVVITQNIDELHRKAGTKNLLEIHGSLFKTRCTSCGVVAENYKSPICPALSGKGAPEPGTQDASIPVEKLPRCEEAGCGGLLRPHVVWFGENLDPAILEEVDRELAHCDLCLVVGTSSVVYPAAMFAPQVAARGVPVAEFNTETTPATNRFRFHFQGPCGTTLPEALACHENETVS
# Statin myotox sup – suppressors of simvastatin-induced myotoxicity in C2C12 myotubes; ATP luminescence, 48 h; scaled: DMSO 0, geranylgeraniol control 100; rescue of ATP level, % at 7.49 µM; 330,000 tested, 0.78% active; AID 602340;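 active = mean ATP rescue above about 67%, or every replicate alone reaching that limit, limit read from the data, passing the limit was not always enough; inconclusive = no clear call, values can overlap the other calls; inactive = mean under the limit and some replicate under it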;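 note: myotubes were challenged with 10 µM simvastatin during compound exposure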
# Cneo AK release – causes C. neoformans cell lysis | 360,000 tested, 0.2% active | adenylate kinase release luminescence, 4 h; normalised: neutral wells 0, clomiphene wells 100 | lysis activity, % at 15 µM | AID 651654;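 active = mean lysis activity across replicates of at least 80%, whatever share of replicates individually reach that level; inactive = mean lysis activity below 80%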
#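 Material: C. neoformans cells | Amount: Yeast cell density of 5 × 10^6 cells/mL | Medium: Fresh YPD growth medium | Dosing: Single dose | Times: Static 4 h at 37 °C with compound, 1 h detection | Detection: AK luminescence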
# S100A4 inh HTS – S100A4-myosin IIA interaction inhibition | inhibition, % at 10.7 µM | P26447 | 360,000 tested, 0.14% active | S100A4/TAMRA-MyoIIA peptide fluorescence polarization | AID 652163;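 active = mean inhibition of at least 70% across replicates, with every replicate also reaching that level; inconclusive = mean inhibition reaches 70% but some replicates fall short; inactive = mean inhibition below 70%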
# Target sequence (P26447 whole entry, looked up): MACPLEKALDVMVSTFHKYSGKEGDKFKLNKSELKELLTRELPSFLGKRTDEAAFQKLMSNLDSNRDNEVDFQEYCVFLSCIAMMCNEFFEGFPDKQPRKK
#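 incubation = readout 5 min after mixing, signal stable up to 60 min | system = S100A4 monomer protein | buffer or medium = HEPES pH 7.2 with CaCl2, KCl, NaCl, DTT, Triton | benchmarks = neutral control DMSO, positive control TFP | also added = fluorescent myosin IIA peptide, 5 nM | compound dosing = one concentration per compound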
# rRNA inh HTS – selective bacterial rRNA inhibition in E. coli. E. coli WT GFP vs humanized-ribosome RFP mutants, fluorescence, 24 h; stronger effect = lower value; DMSO median 0, no signal -100. GFP signal change (wild-type ribosome), % (test concentration not listed). 350,000 tested, 1.6% active. AID 720706;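 active = significant combined selectivity score with lowered wild-type GFP, culture density cut under 30%, mutant RFP and density less affected; inactive = any of these conditions unmet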
# PGC1a acetyl inh – lowers PGC1a acetylation signal in U2OS cells | AlphaScreen anti-acetyl-lysine; with virally co-expressed GCN5 acetyltransferase | inhibition, % at 15.6 µM | 350,000 tested, 0.17% active;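 active = every replicate shows inhibition of at least 40%; inconclusive = mean inhibition at least 40% but some replicate below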;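 note: 0% = neutral control wells and 100% = positive control wells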
# Active calls of the source: *; ? = inconclusive; . = no result shown; ! = a repeat was not active. An excerpt weighted towards active compounds, which were near 3% of everything screened.
SMILES,SIRT5 inh,Statin myotox sup,Cneo AK release,S100A4 inh HTS,rRNA inh HTS,PGC1a acetyl inh
Cc1ccc(Cn2nnnc2CN2CCC(O)(c3ccc(F)cc3)CC2)cc1,3,59,2,-1,-27*,-10
CC(C)CC#Cc1ccc2c(c1)O[C@@H](CN(C)C(=O)CC1CC1)[C@@H](C)CN([C@@H](C)CO)S2(=O)=O,10,1,-7,-6,-11,-9
COc1cccc(NC(=O)C2CCC(CNS(=O)(=O)c3cccc4cccnc34)CC2)c1 (centres undefined),-3,0,1,-1,-26*,-1
CO[C@@H]1CN(C)C(=O)c2cc(NS(=O)(=O)CC(F)(F)F)ccc2OC[C@@H](C)N(CC2CCCCC2)C[C@@H]1C,5,0,-1,-11,4,-3
O=C(COc1ccccc1Cl)NC(=S)N1CCc2ccccc21,0,.,.,-1,-52*,.
CN(/N=C/c1cc(Cl)ccc1O)C1=NS(=O)(=O)c2ccccc21,-2,-1,3,-1,-21*,3
COc1cccc(NC(=O)CSc2nc(C)cs2)c1,.,109*,1,.,.,5
C[C@@H]1CN([C@H](C)CO)C(=O)Cc2cc(NS(=O)(=O)c3ccccc3)ccc2O[C@H]1CN(C)Cc1ccccc1,4,41,0,24,-4,-2
C[C@@H]1CN([C@H](C)CO)S(=O)(=O)c2ccc(C3=CCCCC3)cc2O[C@@H]1CN(C)Cc1ccccc1,7,-39,3,79*,-14,8
C[C@@H]1CN([C@@H](C)CO)C(=O)c2cc(NS(=O)(=O)c3ccccc3)ccc2O[C@H]1CN(C)Cc1ccccc1,-3,33,-7,-4,0,4
Cc1noc(C)c1S(=O)(=O)Nc1ccc2c(c1)C(=O)N([C@H](C)CO)C[C@H](C)[C@@H](CN(C)S(=O)(=O)c1ccc(F)cc1)O2,2,20,0,-3,-25*!,2
Cc1ccc(/C=N/NC(=O)C[n+]2ccccc2)o1,21*,.,.,3,17,6
Cc1cccc(N2C(=O)C(O)=C(C(=O)c3cccs3)C2c2ccc(Cl)cc2)n1 (centres undefined),1,.,.,4,-34*,.
O=c1[nH]c2ccccc2nc1/C=C/c1ccc(Cl)cc1,0,120*,-5,23,17,-13
COc1ccc2c3c(n(C)c2c1)[C@@H](CO)N(C(=O)Cc1ccccn1)CC31CN(CC2CCCC2)C1,.,.,.,-3,8,.
COC(=O)c1cccc(Cn2nc(C)c([N+](=O)[O-])c2C)c1,15*,.,.,18,-7,.
CC(C)NC(=O)Nc1ccc2c(c1)C(=O)N([C@@H](C)CO)C[C@@H](C)[C@@H](CN(C)CC1CCCCC1)OCCCC[C@H](C)O2,1,.,8,12,-1,-1
C[C@H]1CN([C@@H](C)CO)C(=O)c2cc(C#CC3CC3)cnc2O[C@@H]1CN(C)Cc1ccccn1,10,13,-2,18,1,-8
O=C(Nc1cccc(F)c1)N1CC(=O)N2[C@H](C1)[C@@H](c1ccc(-c3cccc(F)c3)cc1)[C@@H]2CO,16*,.,.,-2,-31,-1
Cc1ccc(S(=O)(=O)N(C)C[C@H]2OCc3ccccc3-c3c(n(C)c4ccccc34)C(=O)N([C@@H](C)CO)C[C@@H]2C)cc1,9,.,-1,-6,2,-9
CN1[C@@H]2c3ccc(-c4cccc(F)c4)c(=O)n3C[C@H]1[C@H](CO)[C@H]2C(=O)NCc1ccccc1,8,3,4,4,-4,.
Cc1ccccc1S(=O)(=O)Nc1cccnc1,.,0,2,.,.,2
N#CCc1c(C#N)c(N)nc(Nc2ccccc2)c1C#N,17*,16,2,3,-4,39
C=CCn1c(COc2cccc3ccc(C)nc23)nnc1SCC(=O)O,.,3,3,.,.,14
CCNC(=O)[C@H]1[C@H](CO)[C@H]2Cn3c(ccc(-c4cccc(F)c4)c3=O)[C@H]2N1Cc1cc(F)ccc1F,-12,23,-2,2,-3,.
SMILES,SIRT5 inh,Statin myotox sup,Cneo AK release,S100A4 inh HTS,rRNA inh HTS,PGC1a acetyl inh
COC(=O)c1[nH]c2cc(C)ccc2c1NC(=O)CN1CCOCC1,0,.,.,2,-1,.
CC(=O)c1ccc(NC(=O)CSc2nnc(C3CC3)n2C)cc1,0,6,2,-6,4,1
C[C@@H]1CN([C@H](C)CO)C(=O)c2cc(NS(=O)(=O)c3ccc(Cl)cc3)ccc2O[C@@H](C)CCCCO[C@@H]1CN(C)Cc1ccccc1,21*,.,0,-5,-10,6
CC(C)CC#Cc1ccc2c(c1)O[C@@H](CN(C)C(=O)C1CCCCC1)[C@H](C)CN([C@H](C)CO)S2(=O)=O,19*,-30,2,9,3,12
O=C(Nc1ccc(N2CCN(C(=O)c3ccco3)CC2)cc1)c1ccccc1,19*,-3,2,1,0,4
CCCc1cn(CC[C@@H]2CC[C@H](NS(=O)(=O)c3ccccc3Cl)[C@@H](CO)O2)nn1,6,3,-3,97*,0,8
CO[C@@H]1CN(C)C(=O)c2ccc(NC(=O)c3nc4ccccc4s3)cc2OC[C@H](C)NC[C@H]1C,2,0,14,1,-7,-30
C[C@H]1CN([C@@H](C)CO)C(=O)Cc2cc(NS(=O)(=O)c3cccs3)ccc2O[C@H]1CN(C)S(=O)(=O)c1ccc(F)cc1,5,.,.,13,-2,3
O=C(c1ccncc1)N1CCN(C(=O)c2cccs2)CC1,.,-5,2,.,.,5
O=C(Nc1ccc(S(=O)(=O)Nc2nccs2)cc1)C1CC(=O)N(c2ccc(Cl)cc2)C1 (centres undefined),9,39,1,1,0,.
O=[N+]([O-])c1ccccc1C(=Nc1ccccc1)c1c(O)cc(O)cc1O,5,0,1,-4,-21*,10
Cn1cnc(S(=O)(=O)N[C@H]2CC[C@@H](CC(=O)NCC3CC3)O[C@@H]2CO)c1,1,.,.,7,-3,-3
CC1CCN(Cc2cc(=O)oc3ccc4ccccc4c23)CC1,-1,.,.,-4,-23*,.
Cc1noc(C)c1S(=O)(=O)Nc1ccc2c(c1)C(=O)N([C@@H](C)CO)C[C@H](C)[C@H](CN(C)Cc1ccc3c(c1)OCO3)OCCCC[C@@H](C)O2,4,.,-1,?,0,22
COC(=O)/C(C#N)=C/c1ccc(-c2ccc(S(N)(=O)=O)cc2)o1,5,14,-3,6,-27*,8
C[C@@H]1CN([C@H](C)CO)S(=O)(=O)c2ccc(C3=CCCCC3)cc2O[C@@H]1CN(C)Cc1cncnc1,2,-12,0,107*,5,12
C[C@H](CO)N1C[C@H](C)[C@@H](CN(C)C(=O)Nc2cccc(F)c2)OCc2ccccc2-c2c(n(C)c3ccccc23)C1=O,-2,.,-1,7,-15,-5
O=C(Cc1cccc2ccccc12)Nc1cc(Cl)ccc1C(=O)O,0,3,8,-3,-50,-1
C[C@@H]1CN([C@@H](C)CO)C(=O)c2cccc(NS(C)(=O)=O)c2O[C@H]1CN(C)CC1CCCCC1,7,103*!,7,11,4,-4
O=C(CCl)N=c1sccn1Cc1ccccc1Cl,-2,.,0,2,-4,52*
CC(=O)n1cc([C@@H]2C=C(C(=O)N3CCN(Cc4ccccc4)CC3)O[C@H](OCc3ccc(CO)cc3)C2)c2ccccc21,4,86*,0,-5,-4,-5
COc1ccc(C(=O)N/C(=C/c2cccs2)C(=O)NC(C)(C)C)cc1OC,0,15,2,-1,21,67*
C[C@H](CO)N1C[C@H](C)[C@H](CN(C)Cc2ccc(Oc3ccccc3)cc2)Oc2ccc(NC(=O)CCCN(C)C)cc2C1=O,1,-12,2,5,2,-5
COc1ccc(OC)c(C(=O)/C=C/c2ccccc2C(F)(F)F)c1,.,44,-1,.,.,46*
C[C@H]1CN([C@@H](C)CO)C(=O)c2cc(NC(=O)Cn3cnnn3)ccc2O[C@H]1CN(C)C,-4,-3,-1,16,4,4

# High-throughput results from PubChem BioAssay.
